Assay results: ChEMBL document CHEMBL4393666, “Synthesis and Anti-HCV Activities of 4'-Fluoro-2'-Substituted Uridine Triphosphates and Nucleotide Prodrugs: Discovery of 4'-Fluoro-2'- C-methyluridine 5'-Phosphoramidate Prodrug (AL-335) for the Treatment of Hepatitis C Infection” (J Med Chem, 2019)
Activity calls are given as the source filed them. The rule behind the calls is not given here.

What was measured:
DNA polymerase beta = DNA polymerase beta (Homo sapiens, UniProt P06746); assay: Inhibition of human DNA polymerase-beta assessed as reduction in [3H]dTTP incorporation in to activated calf thymus DNA substrate at 100 uM by scintillation counting method relative to control; settings: human DNA polymerase-beta enzyme, probe [3H]dTTP
[1] = biological target: DNA-directed RNA polymerase, mitochondrial (Homo sapiens, UniProt O00411); assay: Inhibition of human mitochondrial DNA-dependent RNA polymerase activity at 100 uM using 33P-RNA/DNA primer/template by phosphor-imaging analysis
[2] = Inhibition of RNA polymerase 2 in human HeLa cell nuclear extract assessed as reduction in RNA transcription by PAGE analysis; assay type: cell-based
Method in brief: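 In vitro transcription by RNA polymerase II in HeLa cell nuclear extract; RNA products resolved on 6% TBE-urea polyacrylamide gels.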

DNA polymerase gamma = biological target: T1, DNA polymerase gamma (Homo sapiens, UniProt P54098); assay: Inhibition of human DNA polymerase-gamma assessed as reduction in [3H]dTTP incorporation in to activated calf thymus DNA substrate at 100 uM by scintillation counting method relative to control; settings: human DNA polymerase-gamma enzyme, probe [3H]dTTP
T1 sequence (P54098 whole entry): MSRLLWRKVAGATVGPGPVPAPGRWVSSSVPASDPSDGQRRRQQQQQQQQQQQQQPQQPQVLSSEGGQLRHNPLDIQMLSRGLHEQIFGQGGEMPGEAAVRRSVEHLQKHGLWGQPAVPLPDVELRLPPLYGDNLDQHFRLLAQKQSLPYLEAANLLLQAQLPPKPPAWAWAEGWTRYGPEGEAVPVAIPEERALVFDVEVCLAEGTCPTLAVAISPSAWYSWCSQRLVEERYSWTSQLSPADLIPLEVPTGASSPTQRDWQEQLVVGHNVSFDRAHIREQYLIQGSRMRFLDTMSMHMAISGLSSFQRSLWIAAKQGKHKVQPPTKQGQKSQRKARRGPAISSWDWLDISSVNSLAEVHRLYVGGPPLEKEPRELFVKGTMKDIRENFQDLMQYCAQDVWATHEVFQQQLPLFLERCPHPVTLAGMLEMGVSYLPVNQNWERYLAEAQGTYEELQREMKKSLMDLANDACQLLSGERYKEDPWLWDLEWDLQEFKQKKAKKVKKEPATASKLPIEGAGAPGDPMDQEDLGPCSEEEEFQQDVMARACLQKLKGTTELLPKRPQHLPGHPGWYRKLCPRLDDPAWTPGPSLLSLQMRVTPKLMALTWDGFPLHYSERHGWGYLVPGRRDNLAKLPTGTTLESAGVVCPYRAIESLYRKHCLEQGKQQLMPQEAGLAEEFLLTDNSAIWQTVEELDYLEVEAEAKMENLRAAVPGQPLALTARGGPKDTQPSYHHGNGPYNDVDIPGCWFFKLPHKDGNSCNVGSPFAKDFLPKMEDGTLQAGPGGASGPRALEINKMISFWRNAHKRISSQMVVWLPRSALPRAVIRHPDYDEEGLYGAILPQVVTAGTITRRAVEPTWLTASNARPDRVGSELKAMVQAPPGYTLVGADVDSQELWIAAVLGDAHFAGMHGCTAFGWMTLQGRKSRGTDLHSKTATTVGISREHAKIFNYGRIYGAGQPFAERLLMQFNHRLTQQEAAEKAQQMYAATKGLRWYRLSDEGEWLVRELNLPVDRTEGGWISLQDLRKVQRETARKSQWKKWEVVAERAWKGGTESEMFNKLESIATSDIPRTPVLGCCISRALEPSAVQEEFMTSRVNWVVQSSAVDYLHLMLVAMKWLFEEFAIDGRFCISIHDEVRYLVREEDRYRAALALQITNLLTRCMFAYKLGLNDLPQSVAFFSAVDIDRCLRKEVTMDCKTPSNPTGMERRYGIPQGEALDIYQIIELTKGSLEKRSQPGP

[3] = biological target: RNA-directed RNA polymerase (Hepacivirus hominis, UniProt O39930); assay: Inhibition of HCV NS5B RNA-dependent RNA polymerase activity assessed as reduction in radiolabeled-CTP incorporation into RNA using cIRES template measured after 2 hrs by microscintillation counting method
DNA polymerase alpha = biological target: T2, DNA polymerase alpha (Homo sapiens, UniProt P09884); assay: Inhibition of human DNA polymerase-alpha assessed as reduction in [3H]dTTP incorporation in to activated calf thymus DNA substrate at 100 uM by scintillation counting method relative to control; settings: human DNA polymerase-alpha enzyme, probe [3H]dTTP
T2 sequence (P09884 whole entry): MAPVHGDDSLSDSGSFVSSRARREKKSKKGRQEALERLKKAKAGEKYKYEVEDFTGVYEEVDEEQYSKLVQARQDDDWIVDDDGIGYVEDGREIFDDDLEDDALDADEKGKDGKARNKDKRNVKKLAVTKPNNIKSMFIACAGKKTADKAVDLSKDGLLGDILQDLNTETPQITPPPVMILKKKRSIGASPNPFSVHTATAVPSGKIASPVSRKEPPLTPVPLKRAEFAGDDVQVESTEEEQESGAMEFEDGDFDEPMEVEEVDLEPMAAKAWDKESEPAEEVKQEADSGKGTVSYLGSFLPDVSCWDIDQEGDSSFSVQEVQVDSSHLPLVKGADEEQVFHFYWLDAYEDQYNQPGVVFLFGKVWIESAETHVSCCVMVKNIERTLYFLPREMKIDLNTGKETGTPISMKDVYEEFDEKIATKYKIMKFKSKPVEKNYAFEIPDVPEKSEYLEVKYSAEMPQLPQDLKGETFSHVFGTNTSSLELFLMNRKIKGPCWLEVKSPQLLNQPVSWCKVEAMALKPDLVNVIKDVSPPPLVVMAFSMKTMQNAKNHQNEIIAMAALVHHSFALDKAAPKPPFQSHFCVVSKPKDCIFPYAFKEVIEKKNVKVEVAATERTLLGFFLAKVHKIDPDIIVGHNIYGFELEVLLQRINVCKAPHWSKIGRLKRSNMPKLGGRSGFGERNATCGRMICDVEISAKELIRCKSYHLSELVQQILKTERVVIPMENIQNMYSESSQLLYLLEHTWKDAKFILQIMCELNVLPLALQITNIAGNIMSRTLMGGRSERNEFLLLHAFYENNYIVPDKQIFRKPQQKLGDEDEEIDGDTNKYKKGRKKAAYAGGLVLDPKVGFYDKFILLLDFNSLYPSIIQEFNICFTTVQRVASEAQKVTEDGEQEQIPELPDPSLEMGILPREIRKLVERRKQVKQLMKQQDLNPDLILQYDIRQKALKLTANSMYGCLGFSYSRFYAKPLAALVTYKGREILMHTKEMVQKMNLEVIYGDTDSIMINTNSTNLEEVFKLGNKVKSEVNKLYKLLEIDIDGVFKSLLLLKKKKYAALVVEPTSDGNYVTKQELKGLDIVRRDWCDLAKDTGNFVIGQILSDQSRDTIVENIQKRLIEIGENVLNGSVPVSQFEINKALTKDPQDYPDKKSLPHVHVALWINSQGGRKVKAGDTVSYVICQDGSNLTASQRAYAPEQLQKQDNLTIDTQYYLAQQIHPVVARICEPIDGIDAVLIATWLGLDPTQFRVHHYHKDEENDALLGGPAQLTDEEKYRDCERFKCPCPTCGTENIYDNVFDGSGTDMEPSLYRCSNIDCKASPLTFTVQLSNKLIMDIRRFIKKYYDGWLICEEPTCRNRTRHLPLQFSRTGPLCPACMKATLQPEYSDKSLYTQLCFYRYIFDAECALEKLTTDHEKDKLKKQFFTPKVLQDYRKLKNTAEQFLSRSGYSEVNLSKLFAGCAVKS

[4] = biological target: RNA-directed RNA polymerase (Hepacivirus hominis) (UniProt O39930); assay: Inhibition of HCV NS5B RNA-dependent RNA polymerase assessed as chain termination of RNA synthesis by measuring reduction in dUTP incorporation at 100 uM using 33P-labeled 5'-GG-3'/5'-AUGUAUAAUUAUUGUAGCC-3' as primer/template measured after 2 hrs by phosphor-screening analysis
Method in brief: (§1)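 Recombinant NS5B (2 μM) with 1 μM template and 0.5 μM 33P-labeled GG primer in 40 mM Tris-HCl pH 8, 3 mM DTT, 20 mM NaCl, 6 mM MgCl2. Started with combinations of CTP, ATP, UTP, test NTP and 3'-dUTP, each 100 μM; 2 h at 30°C. Samples denatured 95°C 5 min, resolved on 22.5% polyacrylamide urea sequencing gel, phosphor-screen imaged.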

[5] = biological target: RNA-directed RNA polymerase (Hepacivirus hominis) (UniProt O39930); assay: Inhibition of HCV NS5B RNA-dependent RNA polymerase assessed as chain termination of RNA synthesis by measuring reduction in UTP incorporation at 100 uM using 33P-labeled 5'-GG-3'/5'-AUGUAUAAUUAUUGUAGCC-3' as primer/template measured after 2 hrs by phosphor-screening analysis; method in brief: as §1
[6] = Cytotoxicity against human HepG2 cells treated for 8 days measured post-last dose by Celltiter-glo luminescent assay; assay type: cell-based
Method in brief: (§2)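 Cells at 1×10^5/well on collagen I, first kept 8 days in recommended medium without drug. Then compound exposure for 8 days, refed every other day. Viability by CellTiter-Glo luminescence; CC50 by curve fitting.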

[7] = Cytotoxicity against human HuH7 cells treated for 8 days measured post-last dose by Celltiter-glo luminescent assay; assay type: cell-based, Huh-7; method in brief: as §2
[8] = Cytotoxicity against human U937 cells treated for 8 days measured post-last dose by Celltiter-glo luminescent assay; assay type: cell-based, U-937; method in brief: as §2
[9] = Cytotoxicity against human MT4 cells treated for 8 days measured post-last dose by Celltiter-glo luminescent assay; assay type: cell-based; method in brief: as §2
[10] = Cytotoxicity against human HeLa cells treated for 8 days measured post-last dose by Celltiter-glo luminescent assay; assay type: cell-based; method in brief: as §2
[11] = Cytotoxicity against human A549 cells treated for 8 days measured post-last dose by Celltiter-glo luminescent assay; assay type: cell-based; method in brief: as §2
[12] = Half life in human hepatocytes assessed as 2a-TP level at 50 uM treated for 24 hrs followed by compound washout by LC-MS/MS analysis; assay type: ADME, cell-based, Hepatocyte
Method in brief: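 Primary human hepatocytes loaded with prodrug at 50 μM for 24 h at 37°C. Medium then replaced with blank medium; samples at 0, 3, 6, 10, 24 and 48 h. NTP by LC-MS/MS; half-life from first-order decay; n=3.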

[13] = Cytotoxicity against human HuH7 cells infected with HCV con1 subgenomic replicon assessed as reduction in cell viability measured after 3 days by CellTiter-blue cell viability assay; assay type: cell-based, Huh-7
Method in brief: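 Con1 replicon Huh-7 cells treated as for the replicon assay (DMEM, 2% FBS, 0.5% DMSO, no G418, 37°C) for 3 days. Viability by CellTiter-Blue; CC50 by curve fitting.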

Hepatitis C virus = assay: Antiviral activity against HCV con1 subgenomic replicon infected in human HuH7 cells assessed as reduction in viral RNA replication by qRT-PCR analysis; assay type: functional, organism-based, Hepacivirus hominis; settings: isolate Con1, Huh-7
Method in brief: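 Con1 subgenomic replicon Huh-7 cells (neomycin selection, kept in DMEM/10% FBS with 0.25 mg/ml G418) treated with compounds in DMEM, 2% FBS, 0.5% DMSO, no G418, at 37°C. Total RNA extracted; HCV RNA copy number by multiplex Taqman QRT-PCR. EC50/EC90 by 4-parameter curve fit; EC50 is the mean of ≥2 independent runs.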

Chain of RNA-directed RNA polymerase (O39930 whole entry): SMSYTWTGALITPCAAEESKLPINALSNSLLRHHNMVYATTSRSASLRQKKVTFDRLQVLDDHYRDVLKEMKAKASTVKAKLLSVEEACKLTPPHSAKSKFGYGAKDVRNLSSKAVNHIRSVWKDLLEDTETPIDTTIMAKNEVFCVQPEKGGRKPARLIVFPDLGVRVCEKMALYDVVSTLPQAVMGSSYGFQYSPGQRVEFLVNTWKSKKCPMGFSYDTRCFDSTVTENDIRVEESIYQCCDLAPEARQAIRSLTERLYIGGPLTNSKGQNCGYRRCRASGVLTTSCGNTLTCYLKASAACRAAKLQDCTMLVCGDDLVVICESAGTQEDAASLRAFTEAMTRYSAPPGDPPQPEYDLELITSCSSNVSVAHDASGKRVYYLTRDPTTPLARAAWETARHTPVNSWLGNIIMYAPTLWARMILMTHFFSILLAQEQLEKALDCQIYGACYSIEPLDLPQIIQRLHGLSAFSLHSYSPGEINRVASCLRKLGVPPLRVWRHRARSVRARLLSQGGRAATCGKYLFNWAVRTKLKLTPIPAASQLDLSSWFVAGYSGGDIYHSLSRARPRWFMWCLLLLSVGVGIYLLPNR
Chain of DNA-directed RNA polymerase, mitochondrial (O00411 whole entry): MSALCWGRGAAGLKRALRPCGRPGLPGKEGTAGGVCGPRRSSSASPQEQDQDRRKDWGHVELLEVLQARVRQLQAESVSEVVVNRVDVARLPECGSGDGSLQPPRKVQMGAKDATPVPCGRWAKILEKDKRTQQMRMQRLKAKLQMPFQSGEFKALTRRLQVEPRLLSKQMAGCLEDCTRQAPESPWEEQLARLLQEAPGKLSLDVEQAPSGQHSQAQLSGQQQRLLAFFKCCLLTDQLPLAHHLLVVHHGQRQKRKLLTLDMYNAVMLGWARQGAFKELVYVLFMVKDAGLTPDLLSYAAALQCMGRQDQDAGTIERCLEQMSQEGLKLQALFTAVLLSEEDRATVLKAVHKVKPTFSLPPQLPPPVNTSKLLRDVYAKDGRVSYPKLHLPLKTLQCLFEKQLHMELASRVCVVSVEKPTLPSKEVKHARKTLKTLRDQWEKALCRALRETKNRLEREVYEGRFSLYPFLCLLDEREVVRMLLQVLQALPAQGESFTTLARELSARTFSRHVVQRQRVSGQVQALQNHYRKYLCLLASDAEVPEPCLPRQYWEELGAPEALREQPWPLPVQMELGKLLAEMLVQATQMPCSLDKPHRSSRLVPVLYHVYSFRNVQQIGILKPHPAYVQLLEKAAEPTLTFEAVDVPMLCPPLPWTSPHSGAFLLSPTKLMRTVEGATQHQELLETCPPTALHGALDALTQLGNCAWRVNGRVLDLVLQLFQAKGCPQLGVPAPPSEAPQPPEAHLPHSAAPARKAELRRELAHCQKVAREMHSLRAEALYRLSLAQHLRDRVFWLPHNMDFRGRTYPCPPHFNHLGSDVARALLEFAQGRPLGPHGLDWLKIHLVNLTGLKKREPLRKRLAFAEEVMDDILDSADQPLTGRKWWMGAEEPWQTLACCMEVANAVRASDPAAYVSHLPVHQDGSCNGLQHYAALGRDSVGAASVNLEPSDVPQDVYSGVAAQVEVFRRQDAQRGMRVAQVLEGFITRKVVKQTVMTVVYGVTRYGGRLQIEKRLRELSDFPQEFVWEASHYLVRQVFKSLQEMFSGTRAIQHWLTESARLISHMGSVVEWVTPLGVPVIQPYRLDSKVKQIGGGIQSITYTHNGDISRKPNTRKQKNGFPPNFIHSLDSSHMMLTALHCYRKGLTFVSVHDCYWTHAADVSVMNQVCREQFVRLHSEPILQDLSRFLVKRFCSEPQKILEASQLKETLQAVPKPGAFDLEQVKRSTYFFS
Chain of RNA-directed RNA polymerase (Hepacivirus hominis) (O39930 1-591): as the sequence (O39930 whole entry) above

| inhibition at 100 µM (DNA polymerase beta) [%] | inhibition (INH) [1] | IC50 [2] [nM] | inhibition at 100 µM (DNA polymerase gamma) [%] | IC50 [3] [nM] | inhibition at 100 µM (DNA polymerase alpha) [%] | Compound | further results |
| --- | --- | --- | --- | --- | --- | --- | --- |
| 12.6 | Not Active | > 100000 | 9.6 | 140 | 16.1 | C[C@]1(O)[C@H](n2ccc(=O)[nH]c2=O)O[C@](F)(COP(=O)(O)OP(=O)(O)OP(=O)(O)O)[C@H]1O [ADAFOSBUVIR 5'-TRIPHOSPHATE] | inhibition [4]: Active; inhibition [5]: Active |
| 24.7 |  | > 100000 | 15.7 | 300 | 70.8 | O=c1ccn([C@@H]2O[C@H](COP(=O)(O)OP(=O)(O)OP(=O)(O)O)[C@@H](O)[C@]2(F)Cl)c(=O)[nH]1 |  |
|  |  |  |  |  |  | COc1nc(N)nc2c1ncn2[C@@H]1O[C@H](COP(=O)(N[C@@H](C)C(=O)OCC(C)(C)C)Oc2cccc3ccccc23)[C@@H](O)[C@@]1(C)O (stereo partly drawn) [BMS-986094] | CC50 at 192 h [6]: 1500 nM; CC50 at 192 h [7]: 350 nM; CC50 at 192 h [8]: 170 nM; CC50 at 192 h [9]: 960 nM; CC50 at 192 h [10]: 13400 nM; CC50 at 192 h [11]: 7800 nM |
| 24.3 | Not Active | > 100000 | 18.4 | 110 | 19.7 | C[C@]1(Cl)[C@H](n2ccc(=O)[nH]c2=O)O[C@](F)(COP(=O)(O)OP(=O)(O)OP(=O)(O)O)[C@H]1O |  |
|  |  |  |  |  |  | CC(C)OC(=O)[C@H](C)NP(=O)(OC[C@@]1(F)O[C@@H](n2ccc(=O)[nH]c2=O)[C@](C)(O)[C@@H]1O)Oc1ccccc1 (stereo partly drawn) | t1/2 [12]: 30.1 h; CC50 at 72 h [13]: > 100000 nM; EC50 (Hepatitis C virus): 110 nM |
